Measurements pooled from the literature.
Each line is one published result; the experiments were not run side by side.
Target: Serine/threonine-protein kinase BRSK2 (BRSK2, Homo sapiens, UniProt Q8IWQ3)
Sequence (Q8IWQ3 1-736, as in one of the studies): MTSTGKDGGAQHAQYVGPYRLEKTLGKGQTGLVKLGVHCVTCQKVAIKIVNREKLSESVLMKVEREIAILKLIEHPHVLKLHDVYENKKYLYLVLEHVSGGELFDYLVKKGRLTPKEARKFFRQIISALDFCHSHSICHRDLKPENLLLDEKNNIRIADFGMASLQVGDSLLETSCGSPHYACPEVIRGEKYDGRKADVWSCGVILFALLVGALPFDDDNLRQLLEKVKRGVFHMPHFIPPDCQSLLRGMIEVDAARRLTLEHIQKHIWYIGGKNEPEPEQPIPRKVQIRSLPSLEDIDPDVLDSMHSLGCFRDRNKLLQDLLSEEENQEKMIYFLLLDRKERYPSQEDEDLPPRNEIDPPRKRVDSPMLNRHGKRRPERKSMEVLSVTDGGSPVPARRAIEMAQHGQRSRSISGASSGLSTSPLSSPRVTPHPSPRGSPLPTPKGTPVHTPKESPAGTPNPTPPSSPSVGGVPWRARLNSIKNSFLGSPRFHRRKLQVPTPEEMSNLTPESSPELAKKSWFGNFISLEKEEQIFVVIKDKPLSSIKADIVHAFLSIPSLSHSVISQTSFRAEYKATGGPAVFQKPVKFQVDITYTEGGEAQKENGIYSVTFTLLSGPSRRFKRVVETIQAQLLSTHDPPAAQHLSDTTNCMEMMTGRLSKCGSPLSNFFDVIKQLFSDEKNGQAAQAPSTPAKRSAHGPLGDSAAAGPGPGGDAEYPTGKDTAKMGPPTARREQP

| Compound | effect on | mode | technique | tested at | quantity | result |
| --- | --- | --- | --- | --- | --- | --- |
| CC(C)(C)c1nc(-c2cccc(NS(=O)(=O)c3c(F)cccc3F)c2F)c(-c2ccnc(N)n2)s1 | enzyme activity | inhibitor | radiometric | 1 µM | remaining activity | 50% |
| Nc1nc(NC2CCCCC2)sc1C(=O)c1ccccc1 | enzyme activity | inhibitor | – | 10 µM | remaining activity | 93% |
| CC(C)(O)[C@H]1CC[C@H](Nc2ccc3ncc(-c4cccc(C(F)(F)F)c4)n3n2)CC1 | enzyme activity | inhibitor | – | 1 µM | remaining activity | 94.4% |
| CN(C)S(=O)(=O)c1ccc2c(c1)/C(=C/c1cc3c([nH]1)CCCC3)C(=O)N2 | cell-free assay | – | – | 0.5 µM | remaining signal | 48.7% |
| CN1CC(Oc2cnc(C#N)cc2-c2ccn3nc(NC(=O)C4CC4)cc3c2)C1 | enzyme activity | inhibitor | – | 1 µM | inhibition | 16% |
| Nc1ncnc2occ(-c3ccc(NC(=O)Nc4cc(C(F)(F)F)ccc4F)cc3)c12 | cell-free assay | inhibitor | – | 20 µM | remaining signal | 6.6% |
| Cc1cc(-n2nc(Cc3cc(F)cc(C(F)(F)F)c3)nc2C)ccc1C(N)=O | cell-free assay | – | competition with immobilised ligand | 1 µM | remaining binding | 77% |
| Cc1cnc(NC2CCOCC2)nc1-n1cnc(C(=O)NC(CN)c2cc(F)cc(Cl)c2)c1 (stereo not shown) | enzyme activity | inhibitor | radiometric | 1 µM | remaining activity | 42% |
| FC(F)(F)Oc1cccc(-c2cnc3ccc(-c4ccncc4)nn23)c1 | enzyme activity | inhibitor | radiometric | 5 µM | activity vs control | 99% |
| COc1cc(Nc2cnc(C#N)c(O[C@H](C)CN(C)C)n2)ncc1-c1cnn(C)c1 | enzyme activity | inhibitor | radiometric | 1 µM | remaining activity | 23% |
| N#CCCc1ccc2c(c1)-c1[nH]c3ccc([N+](=O)[O-])cc3c1CC(=O)N2 | cell-free assay | – | – | 0.5 µM | remaining signal | 42% |
| Cc1ccc(Nc2nccc(N(C)c3ccc4c(C)n(C)nc4c3)n2)cc1S(N)(=O)=O | enzyme activity | inhibitor | – | 10 µM | inhibition | -11% |
| FC(F)(F)c1ccc2c(c1)nc(-c1cccnc1)n2C1CC1 | cell-free assay | – | competition with immobilised ligand | 1 µM | remaining binding | 90% |
| Cc1cc(NC(=O)c2cccc3cc(-c4cccc5[nH]nc(N)c45)ccc23)ccc1F | enzyme activity | inhibitor | – | 0.1 µM | activity vs control | 100% |
| CC/C(=N\NC(=O)NCc1cccc(O)c1)c1ccc(O)c(C)c1O | enzyme activity | inhibitor | – | 0.1 µM | inhibition | 3.7% |
| CNCc1ccccc1-c1csc([C@@H](C)Nc2nc(C)nc3cc(OC)c(OC)cc23)c1 | cell-free assay | – | competition with immobilised ligand | 1 µM | remaining binding | 100% |
| CCN(CC)CCNC(=O)c1c(C)[nH]c(/C=C2\C(=O)Nc3ccc(F)cc32)c1C | enzyme activity | inhibitor | – | 10 µM | inhibition | 82% |
| CCCS(=O)(=O)Nc1ccc(F)c(C(=O)c2c[nH]c3ncc(-c4ccc(Cl)cc4)cc23)c1F | enzyme activity | inhibitor | – | 1 µM | inhibition | < 10% |
| CCc1ccccc1C(=O)Nc1n[nH]c2c(C)c(F)c(C3C(C#N)=C(C)N(C)C(C)=C3C#N)cc12 | cell-free assay | – | competition with immobilised ligand | 1 µM | remaining binding | 36% |
| FC(F)c1nc2ccccc2n1-c1nc(N2CCOCC2)nc(N2CCOCC2)n1 | enzyme activity | inhibitor | – | 10 µM | remaining activity | 88% |
| CS(=O)(=O)N1CCCC(NC(=O)[C@H](CCC2CCCCC2)NC(=O)c2ccc(CNC(=O)c3cnc4ccccn34)cc2)C1 (stereo partly shown) | cell-free assay | – | competition with immobilised ligand | 0.1 µM | remaining binding | 100% |
| CNc1cccc2cc(C(=O)Nc3ccc(C(=O)O)cc3)c(=O)[nH]c12 | enzyme activity | inhibitor | – | 10 µM | inhibition | 7.8% |
| CN([C@@H]1CCc2c(CC(=O)O)c3ccccc3n2C1)S(=O)(=O)c1ccc(F)cc1 | cell-free assay | – | competition with immobilised ligand | 1 µM | remaining binding | 100% |
| Cc1sc(C(=O)NC2COC2)cc1-n1cc(NC(=O)Nc2c(F)cccc2Cl)cn1 | enzyme activity | inhibitor | – | 10 µM | remaining activity | 102% |
| CS(=O)(=O)NCC[C@H](NC(=O)c1cncc2c1cnn2-c1ccc(F)cc1)c1ccnc(S(C)(=O)=O)c1 | cell-free assay | – | competition with immobilised ligand | 1 µM | remaining binding | 77% |
| COc1ccc(COc2ccc(Cc3cnc(N)nc3N)cc2OC)cc1 | cell-free assay | – | – | 0.5 µM | remaining signal | 96.8% |
| CCS(=O)(=O)c1cc2cc(C[C@](O)(CC(C)(C)c3ccc(F)cc3C(N)=O)C(F)(F)F)[nH]c2cn1 | cell-free assay | – | competition with immobilised ligand | 1 µM | remaining binding | 100% |
| O=C1Nc2ccc(Cl)cc2C1=Cc1cc(Cl)c(O)c(Cl)c1 | cell-free assay | – | – | 0.5 µM | remaining signal | 77.2% |
